From ChEMBL document CHEMBL1122240, “Inhibition by carboxamides and sulfoxides of liver alcohol dehydrogenase and ethanol metabolism” (J Med Chem, 1983)

Key:
Alcohol dehydrogenase = Alcohol dehydrogenase (Equus caballus, UniProt P00327+P00328); experiment: In vitro inhibition against horse liver alcohol dehydrogenase
[1] = molecular target: T1, Alcohol dehydrogenase (Equus caballus) (UniProt P00327+P00328); experiment: Intercept inhibition constant was determined against horse liver alcohol dehydrogenase in presence of acetaldehyde
Procedure, shortened: (§1)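 Purified horse liver enzyme, reverse reaction. Freshly distilled acetaldehyde was varied (1–5 mM; 0.4–2.0 mM in some runs) with 0.1 mM NADH and at least three inhibitor levels. Initial velocities were read as A340 change, 32 points per experiment, and inhibition constants were obtained from double-reciprocal fits.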

[2] = molecular target: T1, Alcohol dehydrogenase (Equus caballus); experiment: Intercept inhibition constant was determined against horse liver alcohol dehydrogenase in presence of ethanol
Procedure, shortened: (§2)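 Purified horse liver enzyme with ethanol varied as substrate and NAD+ as coenzyme. At least three inhibitor concentrations were tested (e.g. 0–0.2 mM). Initial velocities were followed at 340 nm, 32 points in one experiment. Intercept and slope constants were derived from double-reciprocal plots fitted to uncompetitive or noncompetitive equations.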

[3] = molecular target: T1, Alcohol dehydrogenase (Equus caballus); experiment: Slope inhibition constant was determined against horse liver alcohol dehydrogenase in presence of acetaldehyde; procedure, shortened: as §1
[4] = Michaelis-Menten's constant was determined in vivo against rat liver alcohol dehydrogenase in presence of ethanol; assay type: organism-based
Procedure, shortened: (§3)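 Fed male Sprague-Dawley rats (175–280 g) received inhibitor ip (0.1 M sulfoxide or ≤0.46 M amide in saline) at 0–1.0 mmol/kg. Ten minutes later ethanol (3.26 M) was given ip at 7.69, 10.9 or 19.6 mmol/kg. Tail blood was sampled over time and ethanol measured by GC against a tert-butyl alcohol internal standard. Rate was derived by Widmark's method.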

[5] = Intercept inhibition constant was determined in vitro against purified rat liver alcohol dehydrogenase in presence of ethanol
Procedure, shortened: (§4)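 Rat liver enzyme partially purified by (NH4)2SO4 fractionation, DEAE-cellulose and Sephadex G-100. Assays ran in 83 mM potassium phosphate pH 7.3 with 40 mM KCl (μ 0.25) at 37.8 °C, with 0.5 mM NAD+, ethanol at 0.4–2 mM and inhibitor at 0–0.6 mM. Initial rates were read at 340 nm, 32 points per experiment.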

[6] = Intercept inhibition constant was determined in vivo against rat liver alcohol dehydrogenase in presence of ethanol; assay type: organism-based; procedure, shortened: as §3
[7] = molecular target: T1, Alcohol dehydrogenase (Equus caballus); experiment: Slope inhibition constant was determined against horse liver alcohol dehydrogenase in presence of ethanol; procedure, shortened: as §2
[8] = In vivo inhibition of ethanol metabolism following 1 mMol/Kg i.p.; conditions: ip
CC(C)CC(N)=O [9] = experiment: (§5) Michaelis-Menten's constant was determined against horse liver alcohol dehydrogenase in presence of ethanol; conditions: Equus caballus; procedure, shortened: as §2
[O-][S+]1CCCC1 [10] = as §5; conditions: Equus caballus; procedure, shortened: as §2
CC(C)CC(N)=O [11] = experiment: (§6) Michaelis-Menten's constant was determined against horse liver alcohol dehydrogenase in presence of acetaldehyde; conditions: Equus caballus; procedure, shortened: as §1
[O-][S+]1CCCC1 [12] = as §6; conditions: Equus caballus; procedure, shortened: as §1
[13] = Michaelis-Menten's constant was determined in vitro against purified rat liver alcohol dehydrogenase in presence of ethanol; procedure, shortened: as §4
[14] = Slope inhibition constant was determined against purified rat liver alcohol dehydrogenase in presence of ethanol; procedure, shortened: as §4
[15] = In vivo inhibition of ethanol metabolism following 1 mMol/Kg i.p.

Sequence of Alcohol dehydrogenase (Equus caballus) (from UniProt P00327+P00328) (P00328 whole entry, looked up): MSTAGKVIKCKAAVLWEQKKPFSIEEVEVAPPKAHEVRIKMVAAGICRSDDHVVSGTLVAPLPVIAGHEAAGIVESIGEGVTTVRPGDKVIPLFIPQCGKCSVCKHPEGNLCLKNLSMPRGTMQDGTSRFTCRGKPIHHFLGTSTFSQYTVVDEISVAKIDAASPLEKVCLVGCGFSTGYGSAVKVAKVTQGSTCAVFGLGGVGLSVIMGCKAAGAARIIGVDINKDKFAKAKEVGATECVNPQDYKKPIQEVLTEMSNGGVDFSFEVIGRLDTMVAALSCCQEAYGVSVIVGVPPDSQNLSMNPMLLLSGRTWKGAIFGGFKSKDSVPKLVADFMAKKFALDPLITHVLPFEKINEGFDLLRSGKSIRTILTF
Sequence of Alcohol dehydrogenase (Equus caballus) (from UniProt P00327+P00328) (P00327 whole entry, looked up): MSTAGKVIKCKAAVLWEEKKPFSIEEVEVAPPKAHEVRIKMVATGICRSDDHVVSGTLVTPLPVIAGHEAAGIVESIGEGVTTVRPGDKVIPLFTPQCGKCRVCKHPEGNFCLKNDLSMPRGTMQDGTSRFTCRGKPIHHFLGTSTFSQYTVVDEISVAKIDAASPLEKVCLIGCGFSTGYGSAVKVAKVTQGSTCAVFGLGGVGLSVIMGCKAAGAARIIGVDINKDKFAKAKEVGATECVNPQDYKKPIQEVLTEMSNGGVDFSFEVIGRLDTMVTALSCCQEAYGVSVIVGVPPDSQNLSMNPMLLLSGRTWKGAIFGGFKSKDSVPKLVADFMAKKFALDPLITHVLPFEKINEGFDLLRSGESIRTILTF

Molecule	Ki (Alcohol dehydrogenase) [µM]	inhibition in vivo at 1000 µmol/kg [8] [%]	other results
NNC(N)=S [THIOSEMICARBAZIDE]	1900	–	–
CC(C)CC(N)=O [ISOVALERAMIDE]	20	78	Kii [1]: 460 µM; Kii [2]: 20 µM; Kis [3]: 11 µM; Km [4]: 1500 µM/kg; Kii [5]: 20 µM; Kii [6]: 180 µM/kg; Kis [7]: 160 µM
CC(C)(Br)C(N)=O	–	5	–
C[S+]([O-])Cc1ccccc1 (stereo unspecified)	5000	13	–
C[S+]([O-])c1ccccc1 (stereo unspecified) [METHYLPHENYLSULFOXIDE]	200	19	–
NC(=O)CCCl	5300	15	–
[O-][S+]1CCC1	150	25	–
NC(=O)CSCC(N)=O	36000	7	–
CCCCCCCCCCCCCC[S+](C)[O-] (stereo unspecified)	10	15	–
CC(C)C[S+](C)[O-] (stereo unspecified)	340	14	–
NC(N)=S [THIOUREA]	42000	–	–
CC(C)C(=O)NN	2900	–	–
Alcohol dehydrogenase (Equus caballus) (from UniProt P00327+P00328)	–	–	Km (CC(C)CC(N)=O [9]): 900 µM; Km ([O-][S+]1CCCC1 [10]): 620 µM; Km (CC(C)CC(N)=O [11]): 150 µM; Km ([O-][S+]1CCCC1 [12]): 230 µM
CC[S+](C)[O-] (stereo unspecified)	500	16	–
CC(C)CC[S+](C)[O-] (stereo unspecified)	430	19	–
NC(=O)CCCCO	4400	9	–
[O-][S+]1CCNCC1	120000	–	–
NC(=O)CCCO	6800	5	–

Molecule	Ki (Alcohol dehydrogenase) [µM]	inhibition in vivo at 1000 µmol/kg [8] [%]	other results
CC[S+]([O-])c1ccccc1 (stereo unspecified)	12500	–	–
CCCCCCCCC(N)=O [NONANOAMIDE]	–	15	–
[O-][S+]1CCCCC1	480	21	–
NC(=O)C(O)CCO (stereo unspecified)	5800	–	–
NC(=O)C1CC1 [CYCLOPROPANECARBOXYLIC ACID AMIDE]	790	29	–
[O-][S+]1CCCC1	19	–	Kii [1]: 71 µM; Kii [2]: 19 µM; Kis [3]: 11 µM; Km [4]: 2000 µM/kg; Kii [5]: 200 µM; Kii [6]: 340 µM/kg; Km [13]: 350 µM; Kis [7]: 130 µM; Kis [14]: 230 µM; inhibition [15]: 63%
CC(C)C(N)=O [ISOBUTYRAMIDE]	220	36	–
COCC(N)=O [METHOXYACETAMIDE]	600	18	–
CCCCCC[S+](C)[O-] (stereo unspecified)	47	67	–
CC[S+]([O-])CC	1100	–	–
C=C[S+]([O-])c1ccccc1 (stereo unspecified)	500	–	–
NC(=O)C(F)(F)C(F)(F)C(F)(F)F [HEPTAFLUOROBUTYRAMIDE]	2000	–	–
O=C1CCCCN1	13000	–	–
O=C1CC[S+]([O-])CC1	9700	–	–
NC(=O)CCCCCO	1500	24	–
[O-][S+]1CCOCC1	10600	–	–
CC(C)(C)CC(N)=O	150	71	–
NC(=O)CCO	8500	15	–
